Measured values as given in ChEMBL document CHEMBL1125826, “Synthesis and biological activity of 5-amino- and 5-hydroxyquinolones, and the overwhelming influence of the remote N1-substituent in determining the structure-activity relationship” (1991).
Values after ≈ are worked out from the molar mass of the structure shown.

Key:
Assay type in all cases: functional
Enterococcus faecalis = test: Antibacterial activity was determined against gram positive organism, Streptococcus faecalis MGH-2; conditions: Enterococcus faecalis; read-out: MIC
In short: (§1)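 MIC (µg/mL) by standard microtitration against a panel of 10 Gram-positive and Gram-negative organisms; values averaged from multiple experiments.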

Klebsiella pneumoniae = test: Antibacterial activity was determined against gram negative organism, Klebsiella pneumoniae MGH-2; conditions: Klebsiella pneumoniae; read-out: MIC; in short: as §1
Staphylococcus aureus [1] = test: Antibacterial activity was determined against gram positive organism, Staphylococcus aureus UC76; conditions: Staphylococcus aureus; read-out: MIC; in short: as §1
[2] = molecular target: DNA gyrase (Escherichia coli) (UniProt P0AES6+P0AES4); test: Minimum inhibitory concentration against Escherichia coli DNA-gyrase in supercoiling assay
Streptococcus pneumoniae [3] = test: Antibacterial activity was determined against gram positive organism, Streptococcus pneumoniae SV-1; conditions: Streptococcus pneumoniae; read-out: MIC; in short: as §1
Escherichia coli [4] = test: The in vivo potency was determined in female charles river CD-1 mice infected with Escherichia coli after peroral administration; conditions: Escherichia coli, po; read-out: PD50
In short: (§2)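 Acute lethal systemic infection in female CD-1 mice, 16 mice per route; single dose given orally by gavage at the time of challenge; median protective dose (PD50, mg/kg) determined.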

Bacteria [5] = test: Antibacterial activity was determined against gram negative organism, Providencia rettgeri. M1771; conditions: Bacteria; read-out: MIC; in short: as §1
Bacteria [6] = test: MIC ratio measured as the mean MICs of gram-negative bacteria
In short: (§3)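 Geometric mean of the microtitration MICs (µg/mL) over the Gram-negative organisms, and separately over the Gram-positive organisms, of the 10-strain panel; individual MICs averaged from multiple experiments.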

Bacteria [7] = test: MIC ratio measured as the mean MICs of gram-positive bacteria; in short: as §3
Escherichia coli [8] = test: The in vivo potency was determined in female charles river CD-1 mice infected with Escherichia coli after sc administration; conditions: Escherichia coli, sc; read-out: PD50
In short: (§4)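 Acute lethal systemic infection in female CD-1 mice, 16 mice per route; single subcutaneous dose given at the time of challenge; median protective dose (PD50, mg/kg) determined.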

Streptococcus pyogenes [9] = test: Antibacterial activity was determined against gram positive organism, Streptococcus pyogenes C203; conditions: Streptococcus pyogenes; read-out: MIC; in short: as §1
Streptococcus pyogenes [10] = test: The in vivo potency was determined in female charles river CD-1 mice infected with Streptococcus pyogenes after sc administration; conditions: Streptococcus pyogenes, sc; read-out: PD50; in short: as §4
Pseudomonas aeruginosa = test: Antibacterial activity was determined against gram negative organism, Pseudomonas aeruginosa UI-18; conditions: Pseudomonas aeruginosa; read-out: MIC; in short: as §1
Streptococcus pyogenes [11] = test: The in vivo potency was determined in female charles river CD-1 mice infected with Streptococcus pyogenes after peroral administration; conditions: Streptococcus pyogenes, po; read-out: PD50; in short: as §2
Staphylococcus aureus [12] = test: Antibacterial activity was determined against gram positive organism, Staphylococcus aureus H228; conditions: Staphylococcus aureus; read-out: MIC; in short: as §1
Escherichia coli [13] = test: Antibacterial activity was determined against gram negative organism, Escherichia coli vogel; conditions: Escherichia coli; read-out: MIC; in short: as §1
Enterobacter cloacae = test: Antibacterial activity was determined against gram negative organism, Enterobacter cloacae MA2646; conditions: Enterobacter cloacae; read-out: MIC
Streptococcus pneumoniae [14] = test: The in vivo potency was determined in female charles river CD-1 mice infected with Streptococcus pneumoniae after peroral administration; conditions: Streptococcus pneumoniae, po; read-out: PD50; in short: as §2
Streptococcus pneumoniae [15] = test: The in vivo potency was determined in female charles river CD-1 mice infected with Streptococcus pneumoniae after sc administration; conditions: Streptococcus pneumoniae, sc; read-out: PD50; in short: as §4

Nc1c(F)c(N2CCNCC2)c(Cl)c2c1c(=O)c(C(=O)O)cn2C1CC1
MIC (Enterococcus faecalis): 0.1 µg/mL (≈ 0.263 µM) | MIC (Klebsiella pneumoniae): 0.05 µg/mL (≈ 0.131 µM) | MIC (Staphylococcus aureus [1]): 0.025 µg/mL (≈ 0.0657 µM) | MIC [2]: 1 µg/mL (≈ 2.63 µM) | MIC (Streptococcus pneumoniae [3]): 0.1 µg/mL (≈ 0.263 µM) | ED50 (Escherichia coli [4]): 2 mg/kg | MIC (Bacteria [5]): 0.1 µg/mL (≈ 0.263 µM) | Geometric mean MIC over Gram-negative bacteria (µg/mL) (Bacteria [6]): 0.076 | Geometric mean MIC over Gram-positive bacteria (µg/mL) (Bacteria [7]): 0.087 | ED50 (Escherichia coli [8]): 0.5 mg/kg | MIC (Streptococcus pyogenes [9]): 0.2 µg/mL (≈ 0.525 µM) | ED50 (Streptococcus pyogenes [10]): 10 mg/kg | MIC (Pseudomonas aeruginosa): 0.8 µg/mL (≈ 2.1 µM) | ED50 (Streptococcus pyogenes [11]): 26 mg/kg | MIC (Staphylococcus aureus [12]): 0.1 µg/mL (≈ 0.263 µM) | MIC (Escherichia coli [13]): 0.025 µg/mL (≈ 0.0657 µM) | MIC (Enterobacter cloacae): 0.025 µg/mL (≈ 0.0657 µM)

CC1CN(c2cc3c(c(N)c2F)c(=O)c(C(=O)O)cn3C2CC2)CCN1 (stereo not drawn)
MIC (Enterococcus faecalis): 0.2 µg/mL (≈ 0.555 µM) | MIC (Klebsiella pneumoniae): 0.025 µg/mL (≈ 0.0694 µM) | MIC (Staphylococcus aureus [1]): 0.05 µg/mL (≈ 0.139 µM) | MIC [2]: 0.5 µg/mL (≈ 1.39 µM) | MIC (Streptococcus pneumoniae [3]): 0.1 µg/mL (≈ 0.277 µM) | ED50 (Escherichia coli [4]): 2 mg/kg | MIC (Bacteria [5]): 0.1 µg/mL (≈ 0.277 µM) | Geometric mean MIC over Gram-negative bacteria (µg/mL) (Bacteria [6]): 0.058 | Geometric mean MIC over Gram-positive bacteria (µg/mL) (Bacteria [7]): 0.13 | ED50 (Escherichia coli [8]): 0.4 mg/kg | MIC (Streptococcus pyogenes [9]): 0.2 µg/mL (≈ 0.555 µM) | ED50 (Streptococcus pyogenes [10]): 21 mg/kg | MIC (Pseudomonas aeruginosa): 0.4 µg/mL (≈ 1.11 µM) | ED50 (Streptococcus pyogenes [11]): 66 mg/kg | MIC (Staphylococcus aureus [12]): 0.2 µg/mL (≈ 0.555 µM) | MIC (Escherichia coli [13]): 0.013 µg/mL (≈ 0.0361 µM) | MIC (Enterobacter cloacae): 0.025 µg/mL (≈ 0.0694 µM)

CC1CN(c2c(F)c(O)c3c(=O)c(C(=O)O)cn(C4CC4)c3c2F)CCN1 (stereo not drawn)
MIC (Enterococcus faecalis): 0.8 µg/mL (≈ 2.11 µM) | MIC (Klebsiella pneumoniae): 0.2 µg/mL (≈ 0.527 µM) | MIC (Staphylococcus aureus [1]): 0.1 µg/mL (≈ 0.264 µM) | MIC [2]: 0.5 µg/mL (≈ 1.32 µM) | MIC (Streptococcus pneumoniae [3]): 0.4 µg/mL (≈ 1.05 µM) | ED50 (Escherichia coli [4]): 2 mg/kg | MIC (Bacteria [5]): 0.2 µg/mL (≈ 0.527 µM) | Geometric mean MIC over Gram-negative bacteria (µg/mL) (Bacteria [6]): 0.2 | Geometric mean MIC over Gram-positive bacteria (µg/mL) (Bacteria [7]): 0.4 | ED50 (Escherichia coli [8]): 0.8 mg/kg | MIC (Streptococcus pyogenes [9]): 0.4 µg/mL (≈ 1.05 µM) | ED50 (Streptococcus pyogenes [10]): > 50 mg/kg | MIC (Pseudomonas aeruginosa): 1.6 µg/mL (≈ 4.22 µM) | ED50 (Streptococcus pyogenes [11]): > 50 mg/kg | MIC (Staphylococcus aureus [12]): 0.8 µg/mL (≈ 2.11 µM) | MIC (Escherichia coli [13]): 0.05 µg/mL (≈ 0.132 µM) | MIC (Enterobacter cloacae): 0.1 µg/mL (≈ 0.264 µM)

CC1CN(c2c(F)cc3c(=O)c(C(=O)O)cn(C4CC4)c3c2Cl)CCN1 (stereo not drawn)
MIC (Enterococcus faecalis): 0.2 µg/mL (≈ 0.527 µM) | MIC (Klebsiella pneumoniae): 0.05 µg/mL (≈ 0.132 µM) | MIC (Staphylococcus aureus [1]): 0.05 µg/mL (≈ 0.132 µM) | MIC [2]: 2.5 µg/mL (≈ 6.58 µM) | MIC (Streptococcus pneumoniae [3]): 0.2 µg/mL (≈ 0.527 µM) | ED50 (Escherichia coli [4]): 0.6 mg/kg | MIC (Bacteria [5]): 0.2 µg/mL (≈ 0.527 µM) | Geometric mean MIC over Gram-negative bacteria (µg/mL) (Bacteria [6]): 0.087 | Geometric mean MIC over Gram-positive bacteria (µg/mL) (Bacteria [7]): 0.15 | ED50 (Escherichia coli [8]): 0.2 mg/kg | MIC (Streptococcus pyogenes [9]): 0.2 µg/mL (≈ 0.527 µM) | ED50 (Streptococcus pyogenes [10]): 3 mg/kg | MIC (Pseudomonas aeruginosa): 0.8 µg/mL (≈ 2.11 µM) | ED50 (Streptococcus pyogenes [11]): 6 mg/kg | MIC (Staphylococcus aureus [12]): 0.2 µg/mL (≈ 0.527 µM) | MIC (Escherichia coli [13]): 0.025 µg/mL (≈ 0.0658 µM) | MIC (Enterobacter cloacae): 0.025 µg/mL (≈ 0.0658 µM)

CCNCC1CCN(c2c(F)cc3c(=O)c(C(=O)O)cn(C4CC4)c3c2F)C1 (stereo not drawn) [PD-117558]
MIC (Enterococcus faecalis): 0.025 µg/mL (≈ 0.0639 µM) | MIC (Klebsiella pneumoniae): 0.1 µg/mL (≈ 0.255 µM) | MIC (Staphylococcus aureus [1]): 0.013 µg/mL (≈ 0.0332 µM) | MIC [2]: 0.25 µg/mL (≈ 0.639 µM) | MIC (Streptococcus pneumoniae [3]): 0.025 µg/mL (≈ 0.0639 µM) | ED50 (Escherichia coli [4]): 4 mg/kg | MIC (Bacteria [5]): 0.2 µg/mL (≈ 0.511 µM) | Geometric mean MIC over Gram-negative bacteria (µg/mL) (Bacteria [6]): 0.13 | ED50 (Streptococcus pneumoniae [14]): 2 mg/kg | Geometric mean MIC over Gram-positive bacteria (µg/mL) (Bacteria [7]): 0.025 | ED50 (Escherichia coli [8]): 1 mg/kg | ED50 (Streptococcus pneumoniae [15]): 0.5 mg/kg | MIC (Streptococcus pyogenes [9]): 0.025 µg/mL (≈ 0.0639 µM) | ED50 (Streptococcus pyogenes [10]): 2 mg/kg | MIC (Pseudomonas aeruginosa): 0.4 µg/mL (≈ 1.02 µM) | ED50 (Streptococcus pyogenes [11]): 5 mg/kg | MIC (Staphylococcus aureus [12]): 0.05 µg/mL (≈ 0.128 µM) | MIC (Escherichia coli [13]): 0.05 µg/mL (≈ 0.128 µM) | MIC (Enterobacter cloacae): 0.1 µg/mL (≈ 0.255 µM)

CC1CN(c2cc3c(cc2F)c(=O)c(C(=O)O)cn3C2CC2)CCN1 (stereo not drawn)
MIC (Enterococcus faecalis): 0.4 µg/mL (≈ 1.16 µM) | MIC (Klebsiella pneumoniae): 0.05 µg/mL (≈ 0.145 µM) | MIC (Staphylococcus aureus [1]): 0.1 µg/mL (≈ 0.29 µM) | MIC [2]: 0.5 µg/mL (≈ 1.45 µM) | MIC (Streptococcus pneumoniae [3]): 0.2 µg/mL (≈ 0.579 µM) | ED50 (Escherichia coli [4]): 1 mg/kg | MIC (Bacteria [5]): 0.1 µg/mL (≈ 0.29 µM) | Geometric mean MIC over Gram-negative bacteria (µg/mL) (Bacteria [6]): 0.066 | Geometric mean MIC over Gram-positive bacteria (µg/mL) (Bacteria [7]): 0.23 | ED50 (Escherichia coli [8]): 0.4 mg/kg | MIC (Streptococcus pyogenes [9]): 0.2 µg/mL (≈ 0.579 µM) | ED50 (Streptococcus pyogenes [10]): 12 mg/kg | MIC (Pseudomonas aeruginosa): 0.4 µg/mL (≈ 1.16 µM) | ED50 (Streptococcus pyogenes [11]): 39 mg/kg | MIC (Staphylococcus aureus [12]): 0.4 µg/mL (≈ 1.16 µM) | MIC (Escherichia coli [13]): 0.025 µg/mL (≈ 0.0724 µM) | MIC (Enterobacter cloacae): 0.025 µg/mL (≈ 0.0724 µM)

O=C(O)c1cn(C2CC2)c2cc(N3CCNCC3)c(F)cc2c1=O [CIPROFLOXACIN]
MIC (Enterococcus faecalis): 0.8 µg/mL (≈ 2.41 µM) | MIC (Klebsiella pneumoniae): 0.05 µg/mL (≈ 0.151 µM) | MIC (Staphylococcus aureus [1]): 0.2 µg/mL (≈ 0.604 µM) | MIC (Streptococcus pneumoniae [3]): 0.8 µg/mL (≈ 2.41 µM) | ED50 (Escherichia coli [4]): 1 mg/kg | MIC (Bacteria [5]): 0.05 µg/mL (≈ 0.151 µM) | ED50 (Streptococcus pneumoniae [14]): > 100 mg/kg | ED50 (Escherichia coli [8]): 0.3 mg/kg | ED50 (Streptococcus pneumoniae [15]): 228 mg/kg | MIC (Streptococcus pyogenes [9]): 0.8 µg/mL (≈ 2.41 µM) | ED50 (Streptococcus pyogenes [10]): 19 mg/kg | MIC (Pseudomonas aeruginosa): 0.4 µg/mL (≈ 1.21 µM) | ED50 (Streptococcus pyogenes [11]): > 100 mg/kg | MIC (Staphylococcus aureus [12]): 1.6 µg/mL (≈ 4.83 µM)
